Experimental findings from PubChem BioAssay are described below.

Assay [1] in a line: reduced viability of SK-BR-3 breast cancer cells – cell-based, 24 h, human, pilot screen (AID 572;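 active = viability at or below 10% of carrier control in both of two separate runs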;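 note: compound exposure lasted between 18 and 24 h rather than exactly 24 h; 100% = carrier-treated control wells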). The conditions noted are these: SK-BR-3 viability, CellTiter-Glo luminescence, at 10 µM, stronger effect = lower value. In general terms: ATP-based viability assays read luminescence as a measure of living cells.
Assay [2] is described as follows: HUVEC growth inhibition – cell-based, human, primary screen (AID 575;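 active = viability at or below 30% in both replicate assays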;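 note: 100% = median of untreated cell wells with 0.1% DMSO on each plate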). The conditions noted are these: HUVEC proliferation, CellTiter-Glo luminescence, 72 h; at 10 µM; stronger effect = lower value. The method, boiled down:
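System: primary human umbilical vein endothelial cells; Quantity: 1250 endothelial cells in each well; Buffer or medium: supplemented EBM, 2% fetal bovine serum; Doses: one dose, 10 µM final, 0.1% DMSO; Incubation: 72 h compound incubation; Technique: ATP-based CellTiter-Glo luminescent read; Evaluation: percent of median DMSO-control luminescence; Controls: vehicle and MePR control wells.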

A short description of assay [3]: H69AR cell proliferation blockers – human, duplicate replicates, primary screen (AID 580;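 active = viability at or under a set limit in both replicates, limit being median viability minus 3 SD, cut at about 48% in these data, passing the limit was not always enough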;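 note: 100% = mean luminescence of untreated wells and 0% = no signal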). The conditions noted are these: H69AR lung tumor cells viability, ATP luminescence, 72 h; at 10 µM; stronger effect = lower value.
The nature of assay [4]: MRP1 drug-resistance reversers in H69AR cells – cell-based, doxorubicin co-treatment, pilot screen (AID 601;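 active = viability loss from added drug above about 55%, and viability with drug at most 40%, in both replicates, limit read from the data, passing the limit was not always enough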). The conditions noted are these: CellTiter-Glo, 72 h, at 10 µM; for differential viability (reversal): stronger effect = higher value.
Assay [5] can be described thus: yeast transport mutant growth inhibition pilot in 384-well plates, post-Golgi transport modulator project (AID 636; in the data active = inhibition above about 31%). The conditions noted are these: absorbance 615 nm, about 18 h, stronger effect = higher value.
Assay [6] is described as follows: growth suppression of yeast trafficking mutant, preliminary HTS, modulators of trafficking downstream of Golgi apparatus project, 1536-format plate, OD 615 nm (AID 637). The conditions noted are these: yeast transport mutant growth, absorbance 615 nm, 18 h; stronger effect = higher value.
Where [7] appears, read: H69AR cells + 2 uM doxorubicin, measured here: viability with 2 uM doxorubicin, stronger effect = lower value.
Where [8] appears, read: H69AR cells, compound alone cytotoxicity.

Activity calls are given as the source filed them. Cut-off read from the data, not from the text of the source, unless noted: active = inhibition above about 30%; inactive = the rest.

As a reminder, the viability is a read-out of living cells in per cent, often relative to untreated cells. As a reminder, the inhibition is the change of the read-out against control, counted positive when it falls. On to `CC(C)(C)c1ccc(C(=O)N2CCC(C(=O)NCc3ccncc3)CC2)cc1`, for which the viability in assay [1] was 110% (inactive); in assay [2], 95.6% (inactive); in assay [3], 88.8% (inactive); in assay [4] (setting [7]), 94.3%; in assay [4] (setting [8]), 88.8%. Moreover, the differential viability (reversal) in assay [4] (H69AR cells + 2 uM doxorubicin) is -5.45% (inactive). Also, the figures for the inhibition in assay [5] and in assay [6] were -3.2% (inactive) and -8.18% (inactive), respectively.

As to `Cc1ccc(S(=O)(=O)N2CCN(C(=O)CSc3nc4ccccc4c(=O)[nH]3)CC2)c(C)c1`, the viability in assay [1] was 99% (inactive); in assay [2], 77.4% (inactive); in assay [3] it was 85.1% (inactive); in assay [4] (setting [7]), 68.2%; in assay [4] (setting [8]), 85.1%. In assay [4] (H69AR cells + 2 uM doxorubicin), the differential viability (reversal) is 16.8% (inactive). The values for the inhibition in assay [5] and in assay [6] were -6.53% (inactive) and -3.64% (inactive), respectively.

On to `CN(C)C(=O)CSc1nnc2sc3ccccc3n12`, for which the viability in assay [1] is 71% (inactive); in assay [2], 105% (inactive); in assay [3], 89.2% (inactive); in assay [4] (setting [7]), 95.3%; in assay [4] (setting [8]), 89.2%. In assay [4] (H69AR cells + 2 uM doxorubicin), the differential viability (reversal) was -6.11% (inactive). The results for the inhibition in assay [5] and in assay [6] were -8.63% (inactive) and 1.82% (inactive), respectively.

Turning to `CCN(CC)S(=O)(=O)c1ccc(F)c(C(=O)NCCC(C)C)c1`, the viability in assay [1] is 82% (inactive); in assay [2], 95% (inactive); in assay [3], 90.9% (inactive); in assay [4] (setting [7]), 84.4%; in assay [4] (setting [8]) it was 90.9%. For the same molecule, the differential viability (reversal) in assay [4] (H69AR cells + 2 uM doxorubicin) was 6.46% (inactive). Moreover, the inhibition in assay [5] was -0.54% (inactive); in assay [6] it was -2.73% (inactive).

Turning to `CCC1Oc2ccc(C)cc2N(CC(=O)NCCCN2CCCCC2CC)C1=O` (stereo unspecified), the viability in assay [1] was 99% (inactive); in assay [2] it was 83.7% (inactive); in assay [3], 87.5% (inactive); in assay [4] (setting [7]), 93.9%; in assay [4] (setting [8]) it was 87.5%. Further, the differential viability (reversal) in assay [4] (H69AR cells + 2 uM doxorubicin) was -6.5% (inactive). The inhibition in assay [5] is -0.78% (inactive); in assay [6], -0.66% (inactive).

On to `CCc1cccc(NC(=O)CN(C)S(=O)(=O)c2cccc3nsnc23)c1`, for which the viability is 92% (inactive) in assay [1]; 90.3% (inactive) in assay [2]; 91.8% (inactive) in assay [3]; 84.1% in assay [4] (setting [7]); 91.8% in assay [4] (setting [8]). For the same molecule, the differential viability (reversal) in assay [4] (H69AR cells + 2 uM doxorubicin) is 7.68% (inactive). Besides, the inhibition in assay [5] was -5.68% (inactive); in assay [6], -2.55% (inactive).

`Nc1ccc(S(=O)(=O)Nc2ccccn2)cc1`: the viability is 143% (inactive) in assay [1]; 102% (inactive) in assay [2]; 91.3% (inactive) in assay [3]; 81% in assay [4] (setting [7]); 91.3% in assay [4] (setting [8]). In addition, the differential viability (reversal) in assay [4] (H69AR cells + 2 uM doxorubicin) is 10.3% (inactive). Further, the inhibition in assay [5] was 0.78% (inactive); in assay [6], -1.17% (inactive).

Take `O=C1C2CCCN2C(c2ccccc2)N1c1ccc(Cl)cc1` (stereo unspecified): the viability in assay [1] was 110% (inactive); in assay [2], 79.1% (inactive); in assay [3], 104% (inactive); in assay [4] (setting [7]), 85.2%; in assay [4] (setting [8]), 104%. The differential viability (reversal) in assay [4] (H69AR cells + 2 uM doxorubicin) is 19% (inactive). Also, the inhibition in assay [5] is -4.67% (inactive); in assay [6] it was -5.82% (inactive).

As for `Cc1ccc2cc(CN(Cc3ccc(F)cc3)Cc3nnnn3C3CCCC3)c(=O)[nH]c2c1`, the viability in assay [1] was 100% (inactive); in assay [2] it was 71.2% (inactive); in assay [3], 78.7% (inactive); in assay [4] (setting [7]) it was 74.4%; in assay [4] (setting [8]), 78.7%. Also, in assay [4] (H69AR cells + 2 uM doxorubicin), the differential viability (reversal) is 4.34% (inactive). Moreover, the inhibition in assay [5] was -4.19% (inactive); in assay [6], 3.09% (inactive).

Regarding `COc1ccc(-c2oc3ncn(CCN4CCOCC4)c(=N)c3c2-c2ccc(OC)cc2)cc1`, the viability in assay [1] was 82% (inactive); in assay [2] it was 88.9% (inactive); in assay [3], 24% (active); in assay [4] (setting [7]), 21.5%; in assay [4] (setting [8]) it was 24%. Moreover, in assay [4] (H69AR cells + 2 uM doxorubicin), the differential viability (reversal) is 2.45% (inactive). Also, the results for the inhibition in assay [5] and in assay [6] were -4.73% (inactive) and -2.55% (inactive), respectively.

Regarding `Cc1ccc2c(c1)C(N1CCCC1=O)CC(c1ccco1)N2` (stereo unspecified), the viability in assay [1] was 108% (inactive); in assay [2] it was 74.7% (inactive); in assay [3], 68.7% (inactive); in assay [4] (setting [7]), 66.6%; in assay [4] (setting [8]) it was 68.7%. The differential viability (reversal) in assay [4] (H69AR cells + 2 uM doxorubicin) was 2.15% (inactive). In addition, the inhibition in assay [5] is -5.6% (inactive); in assay [6] it was -6.51% (inactive).

For the molecule `CCOc1ccc(-c2cn(S(=O)(=O)c3cccc4nsnc34)nc2N)cc1`, the viability in assay [1] is 117% (inactive); in assay [2], 94.8% (inactive); in assay [3], 84.8% (inactive); in assay [4] (setting [7]), 81.6%; in assay [4] (setting [8]) it was 84.8%. Besides, the differential viability (reversal) in assay [4] (H69AR cells + 2 uM doxorubicin) is 3.21% (inactive). Also, the inhibition in assay [5] was 34.9% (active); in assay [6], 31% (active).
